Compound activity from PubChem BioAssay.
In the library only some 2.3% were active in any assay of this set; here they are far more common.
TRPC6 act: mouse TRPC6 channel activation. Q61143. HEK293-TRPC6 membrane potential dye fluorescence; active compounds read high. B-score at 10 µM. hit rate 0.13% among 310,000. AID 2550;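 active means B-score of the integrated fluorescence ratio above library mean plus 3 SD, and starting fluorescence ratio within library mean plus 5 SD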;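 further: higher score means more depolarization so channel activation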
TRPC4 PAM: allosteric potentiators of mouse TRPC4 channel. HEK293 TRPC4beta/mu-opioid, DAMGO EC20, Fluo-4 Ca2+ flux; active compounds read high. B-score at 10 µM. hit rate 0.42% among 310,000;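 active means B-score of calcium response area above 5 SD of library B-scores, with initial fluorescence ratio within 5 SD of library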;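 further: B-score of integrated fluorescence ratio over time as area under calcium response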
TRPC4 block: inhibitors of mouse TRPC4 channel; AID 2247; B-score at 10 µM; HEK293 TRPC4beta/mu-opioid, DAMGO-evoked Fluo4 calcium flux; active compounds read low; hit rate 0.39% among 300,000; Q9QUQ5;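 active means B-score over 3 SD under the library average, no early fluorescence shift, positive overall ratio signal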
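Signal: kinetic Fluo4 fluorescence imaging of calcium influx. Material: stable TRPC4beta/mu-opioid receptor HEK293 cells. Probe or stimulus: DAMGO in two steps, submaximal then maximal.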
TRPC4 act: activators of mouse TRPC4 channel; B-score at 10 µM; AID 2237; hit rate 0.49% among 310,000; HEK293 TRPC4beta/mu-opioid, Fluo4 calcium fluorescence; active compounds read high;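 active means B-score above 5 SD of library B-scores, and initial fluorescence ratio not above library mean plus 5 SD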;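 further: positive B-score marks a calcium rise read as TRPC4 activation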
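Incubation: 45 min room-temperature Fluo4 loading, 110 s read / System: HEK293 cells stably co-expressing mouse TRPC4beta and mu-opioid receptor / Signal: Fluo4 fluorescence, kinetic / Control set: buffer (low) and maximal DAMGO (high) / Measure: integrated baseline-normalised fluorescence ratio, converted to per-well B score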
TRPC6 inhibitor: mouse TRPC6 channel inhibition; HEK293-TRPC6, membrane potential dye, ACh-evoked depolarization; active compounds read low; hit rate 1.1% among 310,000; AID 2553; B-score at 10 µM; Q61143;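 active means B-score under library mean minus 3 SD, initial fluorescence not abnormally high, positive integrated signal ratio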;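 further: B-score derived from integrated fluorescence ratio over the kinetic read; more negative B-score means stronger inhibition of depolarization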
TRPC4 sel inh 2: second check of whether TRPC6 inhibitors also affect mouse TRPC4. shares compounds with TRPC6 inhibitor. HEK293 TRPC4/MOR, membrane potential dye fluorescence; channel activated by saturating DAMGO dose. inhibition, % at 10 µM. hit rate 42% among 920;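 active means compounds whose fluorescence signal differed from control wells by over 3 SD, either direction, in both duplicate plates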
TRPC4 spec: tests whether TRPC6 inhibitors also affect mouse TRPC4 | shares compounds with TRPC6 inhibitor | HEK293 TRPC4/mu-opioid, membrane potential fluorescence | activity change, negative = inhibition, % at 10 µM | hit rate 61% among 920 | AID 2777;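 active means rise or fall in signal beyond 3 SD of buffer-only wells in both replicate plates, either sign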;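 further: integrated kinetic ratio of fluorescence range over baseline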
HEK293 MPD ctr 2-1: parental HEK293 nonspecific activity of TRPC6 inhibitors, second screen. signal change vs control, % at 10 µM. AID 2779. parental HEK293 membrane potential dye fluorescence; maximal acetylcholine challenge after compound addition. hit rate 31% among 920. shares compounds with TRPC6 inhibitor;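 active means membrane potential signal moving either way by over 3 SD of the maximum-effect control, in both duplicate plates, meaning non-specific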
HEK293 MPD ctr-1: counter-screen for TRPC6 inhibitors: effect in parental HEK293 cells; shares compounds with TRPC6 inhibitor; membrane potential signal change, % at 10 µM; AID 2780; parental HEK293 membrane potential dye fluorescence; hit rate 60% among 920;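 active means membrane potential signal shifting up or down by more than 3 SD of buffer-only wells, on both duplicate plates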
HEK293 MPD ctr-2: counter-screen for TRPC6 modulators: effect in parental HEK293 cells. shares compounds with TRPC6 inhibitor. membrane potential dye fluorescence. membrane potential signal change, % at 10 µM. hit rate 51% among 2,400. AID 488924;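 active means membrane potential signal moves up or down beyond 5 SD from buffer-only wells, on both duplicate plates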
HEK293 MPD ctr 2-2: second check of TRPC6 modulator effects in parental HEK293 cells | shares compounds with TRPC6 inhibitor | hit rate 14% among 2,400 | membrane potential dye fluorescence; after compound, maximal acetylcholine stimulation | inhibition, % at 10 µM;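 active means membrane potential signal drops by more than 5 SD from the mean control signal, in both duplicate plates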;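 further: plate controls were acetylcholine ECmax control wells for no effect and buffer only wells for full effect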
TRPC4 ctr mod: selectivity of TRPC6 modulators against mouse TRPC4; percent change from control (negative = decrease, positive = increase), % at 10 µM; shares compounds with TRPC6 inhibitor; hit rate 69% among 2,400; HEK293 TRPC4/mu-opioid, membrane potential fluorescence;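 active means membrane potential signal moved up or down beyond 5 SD of buffer control wells, in both duplicate plates, actives on both sides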;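 further: plate controls were assay buffer wells for no effect and DAMGO maximal-effect wells for full effect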
TRPC4/MOR inh 2: mouse TRPC4 off-target activity of TRPC6 modulators, second screen; hit rate 55% among 2,400; HEK293 TRPC4/mu-opioid, membrane potential dye fluorescence; stimulated with maximal-effect DAMGO; shares compounds with TRPC6 inhibitor; inhibition, % at 10 µM;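 active means drop in membrane potential signal beyond 5 SD of the control wells in both duplicate plates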;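 further: TRPC4 counter screen for TRPC6 hits run under conditions tuned for TRPC6 not TRPC4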
TRPC6 block conf: mouse TRPC6 inhibitor confirmation | shares compounds with TRPC6 inhibitor | HEK293-TRPC6, membrane potential dye, ACh-evoked depolarization | inhibition, % at 10 µM | hit rate 43% among 3,300 | AID 488960;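 active means fluorescence ratio falls more than 5 SD below the full-stimulation control mean, in both duplicate runs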;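 further: integrated fluorescence ratio of peak minus minimum over baseline after agonist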
TRPC6 act conf: confirmation of mouse TRPC6 activators; shares compounds with TRPC6 inhibitor; HEK293-TRPC6 membrane potential dye fluorescence, FDSS; activation, % at 10 µM; hit rate 11% among 2,800; AID 488961;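 active means ratio signal rise beyond 5 SD above unstimulated control wells' mean, seen in both duplicate runs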;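 further: plate controls were buffer EC0 wells for no effect and acetylcholine ECmax response for full effect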
Active calls of the source: *; i = inactive; . = no result given; + = active, no number.

SMILES	TRPC6 act	TRPC4 PAM	TRPC4 block	TRPC4 act	TRPC6 inhibitor	HEK293 MPD ctr-2	HEK293 MPD ctr 2-2	TRPC4 ctr mod	TRPC4/MOR inh 2	TRPC6 block conf	TRPC6 act conf	others
CCOC(=O)c1c(C)n(C)c2ccc(O)c(CN3CCN(C)CC3)c12	i	i	i	i	i	.	.	.	.	.	.
Cc1cc(Nc2ccc3c(c2)OCCO3)c2ccccc2n1	i	i	i	i	i	.	.	.	.	.	.
COC1Cc2ccccc2N(C(N)=O)c2ccccc21 (centres undefined)	i	i	i	i	i	.	.	.	.	.	.
COc1ccccc1Nc1nc(NCC2CCCO2)c2ccccc2n1 (centres undefined)	i	i	-7*	i	-8.8*	.	.	.	.	112%*	i	TRPC4 sel inh 2=32%*;TRPC4 spec=-13%*;HEK293 MPD ctr 2-1=i;HEK293 MPD ctr-1=-139%*
O=C(NCc1csc2ccccc12)Nc1cc(Cl)cc(Cl)c1	i	i	i	i	i	.	.	.	.	.	.
Cc1ccc(Nc2nc(-c3sc(N)nc3C)cs2)cc1	i	i	i	i	-7.7*	.	.	.	.	i	i	TRPC4 sel inh 2=i;TRPC4 spec=-11%*;HEK293 MPD ctr 2-1=i;HEK293 MPD ctr-1=-237%*
COC(=O)N/N=C(\C)c1ccc(-n2ccnc2)cc1	i	i	i	i	i	.	.	.	.	.	.
CC(=O)OCCc1[nH]c2ccccc2c1C	i	i	i	i	i	.	.	.	.	.	.
CN1CCN(c2ccccc2NC(=O)c2cccc([N+](=O)[O-])c2)CC1	i	i	i	i	i	.	.	.	.	.	.
CCN(CC)CC(=O)Nc1ccc(/C(C)=N/NC2=NCCN2)cc1	i	i	i	i	-8*	.	.	.	.	i	i	TRPC4 sel inh 2=i;TRPC4 spec=-12%*;HEK293 MPD ctr 2-1=i;HEK293 MPD ctr-1=i
Fc1cccc(Cc2noc(CN3CCN(C4CCc5ccccc5C4)CC3)n2)c1 (centres undefined)	i	i	i	i	-7.8*	.	.	.	.	i	.	TRPC4 sel inh 2=i;TRPC4 spec=14%*;HEK293 MPD ctr 2-1=290%*;HEK293 MPD ctr-1=13%*
CC(=O)c1c(C)nc(-c2ccc(Cl)cc2)nc1NC(=O)C(C)C	i	i	i	i	-6*	i	106%*	18%*	i	72%*	.
COc1ccc2c(COC(=O)CCS(=O)(=O)c3ccc(C)cc3)cc(=O)oc2c1	i	i	i	i	-5.3*	i	i	i	i	i	i
Cc1csc(CN(C)C(=O)CC2C(=O)NCCN2Cc2ccc(F)cc2Cl)n1 (centres undefined)	i	i	i	i	i	.	.	.	.	.	.
Nc1c2c(nc3ccn(Cc4ccccc4)c(=O)c13)CCC2	i	i	i	i	-7.5*	.	.	.	.	73%*	i	TRPC4 sel inh 2=72%*;TRPC4 spec=-22%*;HEK293 MPD ctr 2-1=-10%*;HEK293 MPD ctr-1=-353%*
COc1ccc(CN(C)S(=O)(=O)c2ccc3c(c2)OCCO3)cc1	i	i	i	i	i	.	.	.	.	.	.
O=C1CCC([N+](=O)[O-])C(c2ccccc2Cl)N1 (centres undefined)	i	i	i	i	i	.	.	.	.	.	.
CC(C)n1c(SCC(N)=O)nc2c1c(=O)n(C)c(=O)n2C	i	i	i	i	i	.	.	.	.	.	.
Fc1cccc(CCN2CCNC[C@@H]2Cc2ccccc2)c1	i	i	i	i	-5.4*	i	i	i	39%*	i	i
CCN(CC)CCC(=O)Nc1cccc2c1C(=O)c1ccccc1C2=O	i	i	i	i	-6.4*	i	i	-30%*	46%*	52%*	i
CCOc1ccc2nc(NC(=O)CSc3nc(-c4ccccc4)c(C#N)c(=O)[nH]3)sc2c1	12*	i	i	i	i	i	i	20%*	i	i	36%*
O=C(/C=C1\NCC2c3ccccc3CCN2C1=O)c1ccccc1 (centres undefined)	i	i	i	i	-6.1*	171%*	i	14%*	i	72%*	.
COc1ccc(CCN=C(N)NS(=O)(=O)c2ccc(OC)cc2)cc1	i	i	i	i	i	.	.	.	.	.	.
CCN(CC)CCNC(=O)c1ccc(NC(=O)c2ccc3c(c2)CCC3)cc1	12*	i	i	i	-9.5*	217%*	i	29%*	i	69%*	160%*
Cc1cc(NCCCN(C)C)n2nc(-c3cccs3)cc2n1	i	12*	i	i	-8.2*	-349%*	82%*	-58%*	58%*	69%*	i
CCOC(=O)c1ccc(/C=C2/C=C(c3ccccc3)N(c3ccc(Cl)c(C(=O)O)c3)C2=O)cc1	36*	i	i	72*	i	+	i	377%*	i	i	686%*
CCOC(=O)N1CCC(N(CCOC)C(=O)Nc2ccc(CC)cc2)CC1	i	i	i	i	i	.	.	.	.	.	.
CC1CCC(NS(=O)(=O)c2ccc(Cl)nc2)CC1 (centres undefined)	i	i	i	i	i	.	.	.	.	.	.
CCOC(=O)CCNC(=O)Nc1cc2nc(C)n(Cc3cccc(Cl)c3)c2nc1C	i	i	i	i	i	.	.	.	.	.	.
Cc1ccccc1Cn1c(=N)n(CC(O)c2ccco2)c2ccccc21 (centres undefined)	i	i	-6*	i	-5.2*	143%*	i	49%*	99%*	48%*	.
